# The list is not random: actives were taken first. Their share in the collection is about 2.3%.
# GSTO1 counter – inhibitors of recombinant GSTO1, primary screen, counter-screen for RBBP9 inhibitor project, biochemical, fluorescence polarization | inhibition, % at 5.96 µM | activity-based probe fluorescence polarization | actives 1.1% (n = 300,000) | Glutathione S-transferase omega-1 (Homo sapiens), P78417;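 active = inhibition above the campaign mean inhibition plus 3 SD, cut at about 35% in these data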;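 also: 0% = GSTO1-1 with DMSO and 100% = wells lacking GSTO1-1 enzyme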
# Target sequence (P78417 whole entry, looked up): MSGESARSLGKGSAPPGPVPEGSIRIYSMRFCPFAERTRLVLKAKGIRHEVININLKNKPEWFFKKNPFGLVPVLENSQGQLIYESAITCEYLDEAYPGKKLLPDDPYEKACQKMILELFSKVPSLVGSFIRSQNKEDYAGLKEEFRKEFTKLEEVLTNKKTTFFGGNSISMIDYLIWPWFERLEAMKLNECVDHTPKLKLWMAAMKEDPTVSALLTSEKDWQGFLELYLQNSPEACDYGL
# Fam108B inh – mouse Fam108B serine hydrolase inhibitors, primary screen, counter-screen for RBBP9 inhibitor project, biochemical, fluorescence polarization; recombinant Fam108B, FP-Rh probe fluorescence polarization; inhibition, % at 9.51 µM; actives 0.33% (n = 300,000); AID 1947, 2009;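 active = inhibition above the screen mean inhibition plus 3 SD, computed separately per campaign, cut at about 18% in these data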;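 also: inhibitors lower polarization as less probe binds the enzyme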
# PME-1 inh – PME-1 inhibitors via competitive probe labeling, primary screen, biochemical, fluorescence polarization, FP-Rh probe, HTS; actives 0.53% (n = 320,000); Protein phosphatase methylesterase 1 (Homo sapiens), Q9Y570; inhibition, % at 5.9 µM; AID 2130, 2009; recombinant PME-1;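 active = inhibition above the campaign mean of all compounds plus 3 SD, cut at about 26% in these data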;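 also: competitive labeling of PME-1 active site by serine hydrolase directed probe; 0% = PME-1 with DMSO and 100% = wells lacking PME-1 enzyme; inhibitors block probe labeling so polarization falls and inhibition rises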
# RBBP9 inh – human RBBP9 inhibitors, primary screen, biochemical, fluorescence polarization, FP-Rh probe, HTS; actives 0.2% (n = 220,000); recombinant RBBP9; AID 1515, 2009; Serine hydrolase RBBP9 (Homo sapiens), O75884; inhibition, % at 7.94 µM;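 active = inhibition above the campaign mean of all tested compounds plus 3 SD, cut at about 14% in these data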;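 also: plate controls were DMSO wells with RBBP9 for no effect and wells lacking RBBP9 protein for full effect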
#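 Test system: recombinant human RBBP9. Quantity: 2.5 µM RBBP9 dispensing solution, before mixing. Detection: FP readout at 525/598 nm. Reagent: Serine-hydrolase probe FP-Rh, 375 nM pre-mixing. Measure: % inhibition. Control set: DMSO-treated enzyme wells and wells lacking RBBP9. Buffer or medium: Tris-NaCl-Pluronic buffer, pH 8.0. Times: preincubation 30 min plus labeling 45 min at 25 °C.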
# PRMT1 inh – PRMT1 methyltransferase inhibitors, primary screen, biochemical, fluorescence polarization. Protein arginine N-methyltransferase 1 (Homo sapiens), Q99873. recombinant PRMT1, activity-based probe fluorescence polarization. inhibition, % at 2.79 µM. actives 1.3% (n = 370,000). AID 652257, 2013;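 active = inhibition above about 21% made by adding two undisclosed values, limit read from the data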
# Target sequence (Q99873 whole entry, looked up): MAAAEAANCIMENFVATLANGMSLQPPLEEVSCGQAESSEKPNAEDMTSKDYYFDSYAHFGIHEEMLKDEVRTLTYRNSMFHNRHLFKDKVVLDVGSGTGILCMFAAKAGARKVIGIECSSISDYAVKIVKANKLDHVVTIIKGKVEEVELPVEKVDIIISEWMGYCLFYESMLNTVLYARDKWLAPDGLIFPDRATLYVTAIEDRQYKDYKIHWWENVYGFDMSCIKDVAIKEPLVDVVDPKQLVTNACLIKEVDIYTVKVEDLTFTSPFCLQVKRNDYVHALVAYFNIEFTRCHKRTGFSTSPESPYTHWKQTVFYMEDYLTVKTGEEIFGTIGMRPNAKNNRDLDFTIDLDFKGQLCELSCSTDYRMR
# PAD4 FP inh – human PAD4 inhibitors, primary screen, biochemical, fluorescence polarization, 1536-well format | Protein-arginine deiminase type-4 (Homo sapiens), Q9UM07 | inhibition, % at 6.36 µM | recombinant PAD4, RCA probe fluorescence polarization | actives 0.41% (n = 330,000);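 active = percent inhibition above a cutoff equal to the mean of all tested compounds plus 3 SD, cut at about 15% in these data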;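 also: 0% = PAD4 with RCA probe and DMSO and 100% = probe without PAD4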
# Starred values were filed as active, the others as inactive; / = no result given.
SMILES,GSTO1 counter,Fam108B inh,PME-1 inh,RBBP9 inh,PRMT1 inh,PAD4 FP inh
CC(C)(C)n1nnnc1CN(Cc1ccco1)Cc1cc2cc3c(cc2[nH]c1=O)OCO3,-10,-1,3,-5,24*,7
Nc1cccc2nsnc12,24,0,-2,-3,7,-11
N#Cc1c(N)nc2c3c(sc(=N)c2c1N)NC(=O)CC3c1c(F)cccc1Cl (centres undefined),35*,12,63*,6,1,2
Cc1[nH]c2ccccc2c1CCNC(=O)c1ccc2c(c1[N+](=O)[O-])C(=O)c1ccccc1C2=O,10,18,30*,-9,1,-25
COC/C=C/C1=CC2=CC(=O)C(C)(O)C(=O)C2=CO1 (centres undefined),42*,6,-3,/,/,1
C=C(CN(C)C)C(=O)c1ccc(C)cc1C,/,/,/,/,23*,/
O=C(CN(c1ccc(Cl)cc1)S(=O)(=O)c1ccc(Cl)c([N+](=O)[O-])c1)NCCc1ccc(F)cc1,5,-1,2,-12,0,2
CCC1CCc2sc(C(=O)N(C)CC(=O)Nc3ccc(N4CCOCC4)cc3)cc2C1 (centres undefined),2,3,-3,/,3,-5
CN(C)/C=N/NC(=O)c1ccccc1,-4,2,-2,3,5,-6
c1coc(CSSCc2ccco2)c1,/,/,-4,/,49*,3
CCN(CC)C1CC(=O)N(c2ccc(Br)cc2)C1=O (centres undefined),5,-3,3,/,46*,0
Cc1sc(NC(=O)c2oc3ccccc3c2C)c(C#N)c1C,6,1,-3,-3,/,-2
O=C1CC(N2CCN(c3ccc(F)cc3)CC2)C(=O)N1Cc1cccs1 (centres undefined),-1,-1,0,3,5,-6
CC1(C)CC(=O)C=C(c2ccc(-c3ccc(S(C)(=O)=O)cc3)cc2)C1=O,/,/,/,/,2,/
CCC1CN(C(=O)N2CCC(C(=O)NCc3ccc(C)o3)CC2)c2ccccc2O1 (centres undefined),7,1,3,/,4,0
NC(=S)NN=CCn1cc([N+](=O)[O-])c(=O)[nH]c1=O,/,/,/,/,24*,/
Cc1[nH][nH]c(=O)c1C(c1c(C)[nH][nH]c1=O)c1cn(C)c2ccccc12,/,/,/,-1,3,/
C(=N\Nc1nc2ccccc2[nH]1)/c1cccc2cccnc12,-7,7,52*,8,15,0
COc1ccc(-c2noc(CNS(=O)(=O)c3ccc(NC(C)=O)cc3)n2)cc1,37*,3,-2,/,2,0
C=CCNC(=S)Nc1ccc(OC(F)F)c(Cl)c1,4,-1,-1,-1,2,-3
COc1cc(C(=S)N2CCCC2)cc(Cl)c1OCC(=O)Nc1ccc(C)cc1C,-1,6,6,-7,22*,-2
O=C(CSc1cccc[n+]1[O-])Nc1cc2c(cc1Cl)C(=O)c1ccccc1C2=O,21,8,7,-12,23*,-1
CN(CCC#N)C(=S)Nc1ccc(F)cc1,2,-1,1,-10,-4,3
Oc1ccccc1/C=N/Nc1nn[nH]n1,25,1,3,0,3,1
N#CC(C#N)=C(N)/C(C#N)=C/c1cc(O)c(O)c(O)c1,64*,-1,-7,/,20,-5
SMILES,GSTO1 counter,Fam108B inh,PME-1 inh,RBBP9 inh,PRMT1 inh,PAD4 FP inh
Cc1nn(CC(=O)N(C)C)c(=O)c2ccccc12,4,1,-1,0,-1,4
C=CCn1c(SCc2c(C)noc2C)nc2sc(C)c(C)c2c1=O,-2,4,1,1,-1,-2
Cc1ccccc1-n1c(SCC(=O)N2CCOCC2)nc(O)c(Cc2ccccc2)c1=O,-1,4,-1,/,24*,-1
NS(=O)(=O)c1ccc(CCN2C(=O)CCC2=O)cc1,-6,-1,2,/,-6,-1
CC(=O)Nc1ccc(NC(=O)c2ccc(Cn3cc(Cl)cn3)cc2)cc1,3,-1,4,-6,0,3
O=C1C=CC2(O[C@H](c3ccccc3)[C@@H](c3ccccc3)O2)[C@H](Sc2ccccc2O)C1,/,/,/,/,96*,/
CN(C)C(=O)c1ccc(-c2nnc(NCc3ccccc3)c3ccccc23)cc1,2,-1,37*,-2,1,2
COCCNC(=O)CNC(c1ccccc1)c1ccccc1,-1,-5,1,4,/,0
O=C(CSc1nncc(=O)[nH]1)Nc1cccc([N+](=O)[O-])c1,35*,5,0,/,33*,3
Cc1nc2sc(C(=O)NCc3ccc4c(c3)OCO4)c(N)c2c(C)c1Cl,/,/,/,/,22*,/
CN(C)C(=O)c1ccc2c(c1[N+](=O)[O-])C(=O)c1ccccc1C2=O,36*,2,3,-4,0,-2
CCCCOc1ccc(C(C)NC(=O)CCS(=O)(=O)Cc2ccc(C)cc2)cc1 (centres undefined),-7,0,4,-5,-1,-2
COc1ccccc1NC1=C(NC(C)=O)C(=O)c2ccccc2C1=O,/,/,/,-8,25*,/
CC(NC(=O)CCC(=O)Nc1ccccc1O)c1ccccc1 (centres undefined),5,2,-4,/,4,2
CCC(=O)Nc1nc(C)c(-c2csc(Nc3ccc(S(=O)(=O)Nc4cc(C)on4)cc3)n2)s1,/,/,/,-4,/,/
CCOC(=O)C1CCCN(C2CC(=O)N(c3ccc(N4C(=O)CC(N5CCCC(C(=O)OCC)C5)C4=O)cc3)C2=O)C1 (centres undefined),5,-3,-4,-6,15,-3
O=[N+]([O-])c1ccc(Sc2nc3ccccc3o2)c([N+](=O)[O-])c1,12,12,4,-1,5,49*
CC1(C)Cc2c(C#N)c(NCc3ccco3)nc(-c3ccco3)c2CO1,1,-7,-7,2,15,-3
COc1ccccc1NC(=O)N1CCN(C(=O)c2ccco2)CC1,9,0,-5,/,1,2
Cc1ccccc1NC(=O)c1c(C)[nH]c(=S)c(C#N)c1-c1ccco1,8,-3,7,-12,24*,-18
Oc1ccc(N2CCN(Cc3c(-c4ccccc4)nc4ccccn34)CC2)cc1,19,2,7,/,22*,-2

# Screening data as filed in PubChem.
